Results taken from ChEMBL document CHEMBL1135725, “N-Aryl N'-hydroxyguanidines, a new class of NO-donors after selective oxidation by nitric oxide synthases: structure-activity relationship” (J Med Chem, 2002).

Columns and labels:
[1] = target: T1, Nitric oxide synthase 3 (Mus musculus) (UniProt P70313); experiment: Nitric oxide (NO) formation during oxidation of NADPH and O2, catalyzed by NOS III was detected spectrophotometrically using hemoglobin assay; type: functional
T1 sequence (whole entry): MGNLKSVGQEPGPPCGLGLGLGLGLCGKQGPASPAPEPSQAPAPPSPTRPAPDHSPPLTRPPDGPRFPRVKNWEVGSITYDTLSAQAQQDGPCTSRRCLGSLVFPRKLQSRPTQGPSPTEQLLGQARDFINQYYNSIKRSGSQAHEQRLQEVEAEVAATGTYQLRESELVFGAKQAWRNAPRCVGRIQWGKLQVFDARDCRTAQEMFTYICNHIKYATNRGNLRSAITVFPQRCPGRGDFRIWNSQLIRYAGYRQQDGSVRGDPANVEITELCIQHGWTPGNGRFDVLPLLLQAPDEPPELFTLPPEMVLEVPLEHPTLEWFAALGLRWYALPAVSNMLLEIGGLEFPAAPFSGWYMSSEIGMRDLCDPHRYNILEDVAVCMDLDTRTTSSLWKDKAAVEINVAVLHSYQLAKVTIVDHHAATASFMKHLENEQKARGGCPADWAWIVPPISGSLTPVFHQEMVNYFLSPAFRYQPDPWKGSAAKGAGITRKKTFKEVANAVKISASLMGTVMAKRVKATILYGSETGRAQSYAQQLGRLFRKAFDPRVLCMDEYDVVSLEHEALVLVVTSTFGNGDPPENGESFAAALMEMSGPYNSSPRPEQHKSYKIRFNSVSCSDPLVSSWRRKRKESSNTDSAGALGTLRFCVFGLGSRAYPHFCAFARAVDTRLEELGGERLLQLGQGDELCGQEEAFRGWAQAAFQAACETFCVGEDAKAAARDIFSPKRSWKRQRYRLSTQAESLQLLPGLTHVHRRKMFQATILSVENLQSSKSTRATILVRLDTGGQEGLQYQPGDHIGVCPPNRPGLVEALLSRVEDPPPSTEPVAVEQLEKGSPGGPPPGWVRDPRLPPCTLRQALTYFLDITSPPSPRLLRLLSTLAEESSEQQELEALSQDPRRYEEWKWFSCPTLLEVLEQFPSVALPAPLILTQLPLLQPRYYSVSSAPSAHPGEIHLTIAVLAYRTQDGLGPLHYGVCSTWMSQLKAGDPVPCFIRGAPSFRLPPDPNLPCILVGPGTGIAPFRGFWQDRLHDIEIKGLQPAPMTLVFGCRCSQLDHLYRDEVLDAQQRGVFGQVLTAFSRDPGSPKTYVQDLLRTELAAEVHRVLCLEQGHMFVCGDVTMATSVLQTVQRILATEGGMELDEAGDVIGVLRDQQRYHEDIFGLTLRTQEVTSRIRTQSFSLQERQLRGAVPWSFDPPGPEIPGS
Procedure, shortened: (§1)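 Hemoglobin assay with purified recombinant NOS I (rat brain, expressed in S. cerevisiae) or NOS III (E. coli), at 37 °C in 50 mM HEPES pH 7.4. The mix held 1 mM NADPH, 100 μM BH4, 5 mM DTT, SOD/catalase, oxyhemoglobin, 1 mM CaCl2, 10 μg/mL CaM and 500 μM substrate. Methemoglobin formation was read at 401 nm. Activity is given as percent of that with 500 μM NOHA, from three to five experiments.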

[2] = target: Nitric oxide synthase 1 (Rattus norvegicus) (UniProt P29476); experiment: Nitric oxide (NO) formation during oxidation of NADPH and O2, catalyzed by NOS I was detected spectrophotometrically using hemoglobin assay; type: functional; procedure, shortened: as §1
Chain of Nitric oxide synthase 1 (Rattus norvegicus) (P29476 whole entry): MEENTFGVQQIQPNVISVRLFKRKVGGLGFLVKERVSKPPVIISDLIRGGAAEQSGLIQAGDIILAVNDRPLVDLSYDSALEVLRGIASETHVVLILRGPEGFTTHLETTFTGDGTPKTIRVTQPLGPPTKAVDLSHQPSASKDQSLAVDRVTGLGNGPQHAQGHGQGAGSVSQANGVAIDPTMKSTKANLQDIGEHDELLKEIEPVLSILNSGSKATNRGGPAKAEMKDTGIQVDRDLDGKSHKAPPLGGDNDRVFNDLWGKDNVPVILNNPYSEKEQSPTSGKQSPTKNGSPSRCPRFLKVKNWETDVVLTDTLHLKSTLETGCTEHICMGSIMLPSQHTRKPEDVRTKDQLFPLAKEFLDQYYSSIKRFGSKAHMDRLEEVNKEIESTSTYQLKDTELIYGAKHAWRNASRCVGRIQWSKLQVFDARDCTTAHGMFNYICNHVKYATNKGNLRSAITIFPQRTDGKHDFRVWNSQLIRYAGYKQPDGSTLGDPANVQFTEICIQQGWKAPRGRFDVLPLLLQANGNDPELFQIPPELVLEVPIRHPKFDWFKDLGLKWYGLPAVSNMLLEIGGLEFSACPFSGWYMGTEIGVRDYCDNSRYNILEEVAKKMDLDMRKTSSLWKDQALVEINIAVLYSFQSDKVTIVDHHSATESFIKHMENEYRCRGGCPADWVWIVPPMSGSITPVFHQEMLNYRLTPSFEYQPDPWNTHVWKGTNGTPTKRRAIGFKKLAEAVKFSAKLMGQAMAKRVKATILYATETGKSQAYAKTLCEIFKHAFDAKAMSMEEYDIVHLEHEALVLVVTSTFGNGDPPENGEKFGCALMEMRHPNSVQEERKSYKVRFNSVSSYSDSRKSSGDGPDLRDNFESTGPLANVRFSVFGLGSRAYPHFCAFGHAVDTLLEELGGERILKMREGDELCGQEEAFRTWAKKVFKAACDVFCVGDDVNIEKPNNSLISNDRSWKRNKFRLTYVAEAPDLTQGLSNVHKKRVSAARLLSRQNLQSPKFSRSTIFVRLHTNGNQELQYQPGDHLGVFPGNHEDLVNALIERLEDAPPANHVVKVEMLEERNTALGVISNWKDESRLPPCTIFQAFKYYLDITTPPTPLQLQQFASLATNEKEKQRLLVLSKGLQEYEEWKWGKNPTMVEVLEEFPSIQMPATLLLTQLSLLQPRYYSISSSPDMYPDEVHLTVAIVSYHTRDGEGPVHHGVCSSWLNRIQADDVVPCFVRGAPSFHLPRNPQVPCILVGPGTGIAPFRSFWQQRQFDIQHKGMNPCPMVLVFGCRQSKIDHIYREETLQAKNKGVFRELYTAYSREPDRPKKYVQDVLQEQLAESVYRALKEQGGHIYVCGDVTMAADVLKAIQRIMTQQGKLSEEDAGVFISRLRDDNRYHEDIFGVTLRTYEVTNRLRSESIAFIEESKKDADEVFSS

[3] = target: T2, Nitric oxide synthase, inducible (Mus musculus) (UniProt P29477); experiment: (§2) Kinetic constant for NO formation during transformation of oxyhemoglobin to methemoglobin using NADPH and molecular Oxygen in the presence of (NOS II)
T2 sequence (whole entry): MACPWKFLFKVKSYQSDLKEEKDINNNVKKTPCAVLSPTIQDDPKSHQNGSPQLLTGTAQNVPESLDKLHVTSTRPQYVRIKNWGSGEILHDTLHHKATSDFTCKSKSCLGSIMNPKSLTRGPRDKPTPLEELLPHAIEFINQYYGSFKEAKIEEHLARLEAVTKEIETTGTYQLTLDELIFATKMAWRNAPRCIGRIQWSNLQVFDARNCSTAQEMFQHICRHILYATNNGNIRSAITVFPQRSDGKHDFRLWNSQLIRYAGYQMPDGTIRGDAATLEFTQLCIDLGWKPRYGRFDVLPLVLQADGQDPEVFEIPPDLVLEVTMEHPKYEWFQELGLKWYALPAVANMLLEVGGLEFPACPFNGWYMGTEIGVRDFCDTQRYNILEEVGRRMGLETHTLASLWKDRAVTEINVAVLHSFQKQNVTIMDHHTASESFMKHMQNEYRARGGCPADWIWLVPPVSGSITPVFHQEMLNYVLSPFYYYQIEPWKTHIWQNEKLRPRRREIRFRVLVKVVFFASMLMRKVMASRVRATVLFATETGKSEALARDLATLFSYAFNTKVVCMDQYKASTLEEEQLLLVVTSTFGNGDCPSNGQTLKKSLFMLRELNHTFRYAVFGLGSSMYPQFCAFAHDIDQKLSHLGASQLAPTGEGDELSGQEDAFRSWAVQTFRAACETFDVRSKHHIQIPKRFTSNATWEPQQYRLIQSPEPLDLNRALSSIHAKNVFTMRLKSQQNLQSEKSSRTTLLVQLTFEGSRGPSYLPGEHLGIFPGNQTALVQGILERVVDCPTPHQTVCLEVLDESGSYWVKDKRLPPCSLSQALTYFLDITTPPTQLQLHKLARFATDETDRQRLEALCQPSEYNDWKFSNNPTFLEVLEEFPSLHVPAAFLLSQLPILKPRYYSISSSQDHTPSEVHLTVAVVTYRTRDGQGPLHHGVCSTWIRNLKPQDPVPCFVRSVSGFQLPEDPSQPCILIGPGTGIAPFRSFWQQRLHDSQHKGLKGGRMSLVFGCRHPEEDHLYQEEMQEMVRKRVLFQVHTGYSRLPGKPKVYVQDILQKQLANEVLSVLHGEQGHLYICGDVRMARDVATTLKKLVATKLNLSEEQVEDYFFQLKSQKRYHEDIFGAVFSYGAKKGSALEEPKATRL
Procedure, shortened: (§3)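 Recombinant NOS II (E. coli-expressed, purified) assayed at 37 °C in 50 mM HEPES pH 7.4 with 1 mM NADPH, 100 μM BH4, 5 mM DTT, SOD and catalase (100 U/mL each), and 12-15 μM oxyhemoglobin. Substrate was varied from 5 μM to 2.5 mM. Enzyme level was set to keep oxyhemoglobin conversion below 30%. Kinetic constants come from the initial methemoglobin formation rate at 401 nm; three to four experiments.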

[4] = target: T2, Nitric oxide synthase, inducible (Mus musculus); experiment: Nitric oxide (NO) formation during oxidation of NADPH and O2, catalyzed by NOS II detected spectrophotometrically using hemoglobin assay.; type: functional
Procedure, shortened: (§4)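 Purified recombinant NOS II (E. coli) at 20-30 nM was run at 37 °C in 50 mM HEPES pH 7.4 with 1 mM NADPH, 100 μM BH4, 5 mM DTT, 100 U/mL SOD, 100 U/mL catalase, 12-15 μM oxyhemoglobin and 500 μM substrate, against a buffer reference. The initial rate was followed at 401 nm (ε 34 mM⁻¹ cm⁻¹), or at 577 nm for strongly absorbing compounds (ε 14.5). Values are means ± SD of three to eight experiments.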

[5] = target: T2, Nitric oxide synthase, inducible (Mus musculus); experiment: as §2; type: functional; procedure, shortened: as §3
[6] = target: T2, Nitric oxide synthase, inducible (Mus musculus); experiment: Nitric oxide (NO) formation during oxidation by NADPH and O2, catalyzed by NOS II was detected spectrophotometrically using hemoglobin assay; type: functional; procedure, shortened: as §4
[7] = target: T2, Nitric oxide synthase, inducible (Mus musculus); experiment: Nitric oxide (NO) formation during oxidation of NADPH and O2, catalyzed by NOS II was detected spectrophotometrically using hemoglobin assay; type: functional; procedure, shortened: as §4

SMILES | NOHA [4] | also measured
N=C(NO)Nc1ccc(Cl)cc1 | 13% | NOHA [1]: < 0.2%; NOHA [2]: < 0.2%; k cat [3]: 1.63 s⁻¹
N/C(=N\O)N1CCc2ccccc2C1 | < 0.2% | 
COc1ccc(N/C(C)=N/O)cc1 | < 0.2% | 
N/C(=N/c1cccc(C(F)(F)F)c1)NO | 2.5% | 
N=C(NO)Nc1cccc(CN)c1 | 1.5% | 
N/C(=N\O)c1ccccc1 | < 0.2% | 
N/C(=N/c1ccc(F)cc1)NO | 41% | NOHA [1]: < 0.2%; k cat [5]: 5.83 s⁻¹; NOHA [2]: 4.5%
O/N=C/c1ccc(Cl)cc1 | < 0.2% | 
Cc1ccc(NC(=N)NO)cc1 | 17.5% | NOHA [1]: < 0.2%; k cat [5]: 4.92 s⁻¹; NOHA [2]: < 0.2%
C/C(=N/c1ccc(Cl)cc1)NO | < 0.2% | 
N/C(=N/c1ccc(C(F)(F)F)cc1)NO | 0.5% | 
COc1ccc(C(=N)NO)cc1 | < 0.2% | 
N/C(=N\O)NCCc1ccccc1 | 6% | 
N/C(=N/c1ccc2c[nH]nc2c1)NO | 2.5% | 
CC(C)(C)c1ccc(NC(=N)NO)cc1 |  | NOHA [6]: < 0.2%
N/C(=N/c1ccc(OCC(=O)O)cc1)NO | < 0.2% | 
N/C(=N\O)c1ccc(Cl)cc1 | < 0.2% | 
N/C(=N/c1ccsc1)NO | 9.5% | k cat [5]: 0.667 s⁻¹
N/C(=N/c1ccc([N+](=O)[O-])cc1)NO | 2% | 

SMILES | NOHA [4] | also measured
N/C(=N/c1ccc(N)cc1)NO | 8% | NOHA [1]: < 0.2%; NOHA [2]: 4.5%
COc1ccc(/C(C)=N/O)cc1 | < 0.2% | 
N/C(=N/c1cccc(Cl)c1)NO | 5% | 
N/C(=N/c1cccc(CO)c1)NO | 6% | NOHA [1]: < 0.2%; NOHA [2]: < 0.2%
N/C(=N/c1ccc(O)cc1)NO | 16.5% | NOHA [1]: < 0.2%; k cat [5]: 1.83 s⁻¹; NOHA [2]: 8.5%
N=C(NO)Nc1ccccc1 | 20% | NOHA [1]: < 0.2%; k cat [5]: 2.17 s⁻¹; NOHA [2]: 1.5%
N/C(=N/CCCC(N)C(=O)O)NO (stereo not given) |  | Activity (nM (nM of NOS)) [1]: 65; Activity (nM (nM of NOS)) [7]: 425; k cat [5]: 7.08 s⁻¹; Activity (nM (nM of NOS)) [2]: 130
COc1ccc(NC(=N)NO)cc1 | 8% | NOHA [1]: < 0.2%; k cat [5]: 2.42 s⁻¹; NOHA [2]: 3.5%
CC(C(=O)O)c1ccc(NC(=N)NO)cc1 (stereo not given) | < 0.2% | 
COc1ccc(/C=N/O)cc1 | < 0.2% | 
COc1ccccc1/N=C(/N)NO | 5% | 
N/C(=N/c1ccc(CC(=O)O)cc1)NO | < 0.2% | 
N/C(=N/c1ccc(Br)cc1)NO | 7.5% | 
ON=C(Nc1ccccc1)Nc1ccccc1 | < 0.2% | 
N=C(NO)NCc1ccccc1 | 15% | 
N/C(=N/c1cccc(N)c1)NO | 3.5% | NOHA [1]: 6.5%; NOHA [2]: 2.5%
N/C(=N/c1ccccc1Cl)NO | 5% | 
C/C(=N\O)c1ccc(Cl)cc1 | < 0.2% | 
